As usually defined, the IC50 is the concentration that inhibits the measured activity by half. Broadly, the Papp A→B is the apparent permeability from the apical to the basolateral side of a cell layer. One may read the efflux ratio as the permeability from basolateral to apical divided by that in the opposite direction, in the common usage.

The record followed here is ChEMBL document CHEMBL1821697, “Design and synthesis of brain penetrant selective JNK inhibitors with improved pharmacokinetic properties for the prevention of neurodegeneration” (Bioorg Med Chem Lett, 2011).

Data set [1] in a line: Oxidative metabolic stability in mouse liver microsomes assessed as compound remaining at 1 uM after 30 mins. It counts as ADME, Microsome. To be noted: read-out: Stability. A digest of the protocol:
(§1)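 Test compound was incubated with mouse, rat or human liver microsomes for 30 min. The read-out is percent of parent compound remaining.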
Background: Liver microsomes are a subcellular fraction often used to study metabolism.

The target of data set [2] is Mitogen-activated protein kinase 9 (Homo sapiens, UniProt P45984). The experiment in a line: Inhibition of recombinant JNK2 using ser73 of c-jun as substrate preincubated for 15 mins measured after 60 mins by TR-FRET assay. A digest of the protocol:
(§2)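 Recombinant JNK enzyme assay run at 10 µM ATP. IC50 values are means of at least three experiments.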
(In TR-FRET formats the signal depends on donor and acceptor labels being close together.)

A short description of data set [3]: Oxidative metabolic stability in rat liver microsomes assessed as compound remaining at 1 uM after 30 mins. It counts as ADME, Microsome. The note with it: read-out: Stability. A digest of the protocol: as §1
Data set [4] addresses Mitogen-activated protein kinase 8 (Homo sapiens, UniProt P45983). The experiment in a line: Inhibition of recombinant JNK1 using ser73 of c-jun as substrate preincubated for 15 mins measured after 60 mins by TR-FRET assay. The procedure, abridged:
as §2

Data set [5] deals with Mitogen-activated protein kinase 10 (Homo sapiens, UniProt P53779). The data set can be described thus: Inhibition of recombinant JNK3 using ser73 of c-jun as substrate preincubated for 15 mins measured after 60 mins by TR-FRET assay. A digest of the protocol:
as §2

Data set [6] in a line: Oxidative metabolic stability in human liver microsomes assessed as compound remaining at 1 uM after 30 mins. It counts as ADME, Microsome. The note with it: read-out: Stability. A digest of the protocol:
as §1

The nature of data set [7]: Apparent permeability from apical to basolateral side of MDCK2 cells at 5 uM after 120 mins by LC/MS/MS method. In kind it is ADME, cell-based, Canis lupus familiaris, MDCK-II. To be noted: dog, MDCK.
Data set [8] addresses Mitogen-activated protein kinase 1 (Homo sapiens, UniProt P28482). The experiment in a line: Inhibition of recombinant ERK2 using Ser383 of Elk-1 as substrate preincubated for 15 mins measured after 60 mins by TR-FRET assay.
A further data set concerns MDR1. The experiment in a line: Efflux ratio of permeability across MDCK2 expressing MDR1 at 5 uM after 120 mins by LC/MS/MS method. To be noted: dog, MDCK-MDR1. It counts as ADME, Canis lupus familiaris, MDCK-II.
For data set [9], the target named is Mitogen-activated protein kinase 14 (Homo sapiens, UniProt Q16539). The experiment in a line: Inhibition of recombinant p38alpha Thr69/71 of ATF-2 as substrate preincubated for 15 mins measured after 60 mins by TR-FRET assay.
Sequence of Mitogen-activated protein kinase 14 (Q16539 whole entry): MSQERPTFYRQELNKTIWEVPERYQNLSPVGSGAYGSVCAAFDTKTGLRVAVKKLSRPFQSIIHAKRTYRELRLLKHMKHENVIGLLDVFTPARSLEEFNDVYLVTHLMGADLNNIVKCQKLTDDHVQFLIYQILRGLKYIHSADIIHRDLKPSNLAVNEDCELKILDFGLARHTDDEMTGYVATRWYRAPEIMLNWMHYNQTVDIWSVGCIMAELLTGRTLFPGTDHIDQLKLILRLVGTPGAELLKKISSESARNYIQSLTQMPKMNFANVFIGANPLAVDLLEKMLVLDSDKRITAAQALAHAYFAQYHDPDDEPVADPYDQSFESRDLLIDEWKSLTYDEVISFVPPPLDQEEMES

Sequence of Mitogen-activated protein kinase 10 (P53779 whole entry): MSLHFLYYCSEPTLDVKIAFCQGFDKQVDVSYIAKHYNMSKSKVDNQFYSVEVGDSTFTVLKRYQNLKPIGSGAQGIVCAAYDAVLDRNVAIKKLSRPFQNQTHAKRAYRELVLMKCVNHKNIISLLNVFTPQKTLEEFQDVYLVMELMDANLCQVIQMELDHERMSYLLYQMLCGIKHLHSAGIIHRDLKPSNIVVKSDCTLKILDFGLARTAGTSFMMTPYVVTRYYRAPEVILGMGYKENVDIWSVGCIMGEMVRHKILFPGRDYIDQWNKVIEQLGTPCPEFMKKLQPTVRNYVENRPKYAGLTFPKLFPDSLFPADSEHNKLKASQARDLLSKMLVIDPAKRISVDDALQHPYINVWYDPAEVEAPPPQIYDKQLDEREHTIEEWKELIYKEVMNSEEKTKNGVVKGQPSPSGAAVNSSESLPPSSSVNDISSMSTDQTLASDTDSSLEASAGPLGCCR
Sequence of Mitogen-activated protein kinase 9 (P45984 whole entry): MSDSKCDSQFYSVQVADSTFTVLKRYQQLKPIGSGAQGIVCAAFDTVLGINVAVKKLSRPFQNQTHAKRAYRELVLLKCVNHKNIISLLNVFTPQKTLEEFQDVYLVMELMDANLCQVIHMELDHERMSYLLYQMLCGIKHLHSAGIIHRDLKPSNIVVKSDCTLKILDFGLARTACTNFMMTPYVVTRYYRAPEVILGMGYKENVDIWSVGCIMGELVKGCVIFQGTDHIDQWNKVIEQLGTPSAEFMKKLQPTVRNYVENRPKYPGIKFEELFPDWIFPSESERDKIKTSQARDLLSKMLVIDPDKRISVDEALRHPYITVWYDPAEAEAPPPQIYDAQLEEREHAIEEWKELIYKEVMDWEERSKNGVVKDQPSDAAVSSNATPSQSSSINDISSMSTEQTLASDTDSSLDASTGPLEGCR
Sequence of Mitogen-activated protein kinase 8 (P45983 whole entry): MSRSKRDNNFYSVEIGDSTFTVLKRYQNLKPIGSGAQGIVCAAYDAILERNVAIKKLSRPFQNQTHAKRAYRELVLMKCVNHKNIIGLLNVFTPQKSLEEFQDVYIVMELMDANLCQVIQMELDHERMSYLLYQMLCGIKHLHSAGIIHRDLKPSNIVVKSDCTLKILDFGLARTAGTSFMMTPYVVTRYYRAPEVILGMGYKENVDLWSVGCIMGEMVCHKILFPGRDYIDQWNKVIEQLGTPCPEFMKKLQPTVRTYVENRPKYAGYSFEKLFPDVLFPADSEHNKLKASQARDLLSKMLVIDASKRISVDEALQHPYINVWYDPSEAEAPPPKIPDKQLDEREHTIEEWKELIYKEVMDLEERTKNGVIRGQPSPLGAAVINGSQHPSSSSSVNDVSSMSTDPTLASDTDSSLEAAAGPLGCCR
Sequence of Mitogen-activated protein kinase 1 (P28482 whole entry): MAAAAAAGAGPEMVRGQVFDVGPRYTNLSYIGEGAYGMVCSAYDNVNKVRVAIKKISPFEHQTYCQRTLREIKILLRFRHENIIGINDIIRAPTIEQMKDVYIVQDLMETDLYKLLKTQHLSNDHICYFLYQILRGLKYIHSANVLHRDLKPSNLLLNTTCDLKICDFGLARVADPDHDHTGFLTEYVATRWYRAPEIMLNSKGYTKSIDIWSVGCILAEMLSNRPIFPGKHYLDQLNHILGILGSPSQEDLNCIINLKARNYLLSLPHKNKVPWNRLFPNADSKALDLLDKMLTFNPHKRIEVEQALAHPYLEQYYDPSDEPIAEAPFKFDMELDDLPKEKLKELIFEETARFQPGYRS

Consider `N#Cc1csc(NC(=O)Cn2c(=O)ccc3cc(C(F)(F)F)ccc32)c1-c1cscn1`, for which the remaining at 0.5 h, 1 µM in [1] is 17%; in data set [3], 8%; in [6], 32%. The IC50 in [2] is 17 nM; in data set [4], 2 nM; in data set [5], 8 nM.
On to `O=C(Cn1c(=O)ccc2c(C(F)(F)F)cccc21)Nc1scc(Br)c1-c1ncn[nH]1`, for which the remaining at 0.5 h, 1 µM was found to be 27% in data set [1], 1% in data set [3] and 49% in data set [6]. Also, the IC50 is 193 nM in [2], 31 nM in [4] and 71 nM in data set [5].
For `O=C(Cc1ccc(C(F)(F)F)c2ncccc12)Nc1scc(Cl)c1-c1ncn[nH]1`, the remaining at 0.5 h, 1 µM stood at 3% in data set [1], 1% in data set [3] and 32% in data set [6]. In addition, the half-maximal inhibitory concentration (IC50) turned out to be 24 nM in data set [2], 81 nM in data set [4] and 183 nM in data set [5].
As for `N#Cc1ccc2c(ccc(=O)n2CC(=O)Nc2scc(Br)c2-c2ncn[nH]2)c1`, the remaining at 0.5 h, 1 µM in [1] was 60%; in data set [3], 46%; in [6], 69%. Further, the IC50 was 10 nM in data set [2]; > 50000 nM in data set [8]; 1 nM in data set [4]; > 50000 nM in data set [9]; 2 nM in data set [5]. Further, the Papp A→B at 2 h, 5 µM in [7] was determined as 3.43 ×10⁻⁶ cm/s. In addition, the efflux ratio at 2 h, 5 µM in the data set on MDR1 was found to be 4.18.
As for `N#Cc1csc(NC(=O)CN2C(=O)CCc3ncccc32)c1-c1nc[nH]n1`, the remaining at 0.5 h, 1 µM was determined as 84% in data set [1], 81% in data set [3] and 80% in data set [6]. Besides, the values for the IC50 in [2], in [4] and in data set [5] were 18 nM, 5 nM and 6 nM, respectively.
Turning to `N#Cc1csc(NC(=O)Cn2c(=O)ccc3cc(C(F)(F)F)ccc32)c1-c1ncco1`, the values for the remaining at 0.5 h, 1 µM in data set [1], in data set [3] and in [6] were 4%, 2% and 24%, respectively. Also, the IC50 was 29 nM in data set [2], 4 nM in data set [4] and 8 nM in data set [5].
In the case of `N#Cc1ccc2ccc(=O)n(CC(=O)Nc3scc(Br)c3-c3ncn[nH]3)c2c1`, the remaining at 0.5 h, 1 µM in data set [1] came out at 44%; in data set [3], 62%; in data set [6] it was 59%. Moreover, the IC50 in data set [2] was 10 nM; in data set [4], 1 nM; in data set [5] it was 2 nM.
Turning to `O=C(CN1C(=O)CCc2ncccc21)Nc1scc(Br)c1-c1ncco1`, the remaining at 0.5 h, 1 µM in [1] worked out at 0%; in [3] it was 0%; in [6], 11%. Further, the IC50 in data set [2] was 66 nM; in data set [4], 7 nM; in data set [5], 6 nM.
For `Cn1cnc(-c2c(Br)csc2NC(=O)CN2C(=O)CCc3ncccc32)n1`, the values for the remaining at 0.5 h, 1 µM in data set [1], in [3] and in [6] were 33%, 37% and 46%, respectively. The IC50 came out at 13 nM in [2], 1 nM in data set [4] and 3 nM in data set [5].
Take `O=C(Cn1c(=O)ccc2ccc(C(F)(F)F)cc21)Nc1scc(Br)c1-c1ncn[nH]1`: the remaining at 0.5 h, 1 µM in data set [1] stood at 29%; in data set [3] it was 25%; in data set [6], 44%. Besides, the IC50 in [2] was determined as 21 nM; in data set [4] it was 6 nM; in data set [5], 9 nM.
In the case of `O=C(Cc1ccc(F)c2cnccc12)Nc1scc(Br)c1-c1ncn[nH]1`, the results for the remaining at 0.5 h, 1 µM in [1], in [3] and in [6] were 34%, 5% and 44%, respectively. In addition, the IC50 in data set [2] worked out at 68 nM; in [4] it was 16 nM; in data set [5], 24 nM.
Consider `O=C(Cn1c(=O)ccc2cnc(C(F)(F)F)cc21)Nc1scc(Br)c1-c1ncn[nH]1`, for which the results for the remaining at 0.5 h, 1 µM in data set [1], in [3] and in [6] were 43%, 43% and 77%, respectively. In addition, the IC50 in data set [2] turned out to be 21 nM; in data set [4] it was 4 nM; in data set [5] it was 6 nM.
As to `O=C(Cn1c(=O)ccc2ccc(OC(F)(F)F)cc21)Nc1scc(Br)c1-c1ncn[nH]1`, the remaining at 0.5 h, 1 µM came out at 10% in [1], 26% in [3] and 29% in [6]. In addition, the figures for the IC50 in data set [2], in data set [4] and in data set [5] were 68 nM, 11 nM and 19 nM, respectively.
`O=C(Cn1c(=O)ccn2nc(C(F)(F)F)cc12)Nc1scc(Br)c1-c1ncn[nH]1`: the remaining at 0.5 h, 1 µM was 3% in [1], 42% in [3] and 48% in [6]. Moreover, the IC50 in [2] was 36 nM; in data set [4] it was 3 nM; in data set [5], 14 nM.
On to `N#Cc1csc(NC(=O)CN2C(=O)CCc3ncccc32)c1-c1nccs1`, for which the remaining at 0.5 h, 1 µM in data set [1] was 7%; in data set [3] it was 1%; in data set [6], 16%. Moreover, the IC50 amounted to 62 nM in data set [2], 10 nM in data set [4] and 11 nM in data set [5].
Turning to `O=C(Cn1c(=O)ccc2cc(OC(F)(F)F)ccc21)Nc1scc(Br)c1-c1ncn[nH]1`, the remaining at 0.5 h, 1 µM in [1] was 16%; in [3], 39%; in data set [6] it was 64%. Further, the IC50 is 12 nM in data set [2], 2 nM in [4] and 6 nM in data set [5].
Regarding `O=C(Cc1cc(C(F)(F)F)cc2ncccc12)Nc1scc(Br)c1-c1nnc[nH]1`, the remaining at 0.5 h, 1 µM in data set [1] came to 3%; in data set [3], 16%; in data set [6], 31%. In addition, the IC50 is 337 nM in data set [2], 178 nM in data set [4] and 280 nM in [5].
On to `O=C(Cn1c(=O)ccc2cnccc21)Nc1scc(Br)c1-c1ncn[nH]1`, for which the remaining at 0.5 h, 1 µM in data set [1] was determined as 51%; in data set [3] it was 60%; in [6] it was 85%. For the same compound, the IC50 in data set [2] was determined as 8 nM; in data set [4] it was 4 nM; in [5], 7 nM.
Take `O=C(Cn1c(=O)ccn2nccc12)Nc1scc(Br)c1-c1ncn[nH]1`: the remaining at 0.5 h, 1 µM in [1] came to 50%; in data set [3], 71%; in [6], 72%. Further, the IC50 in data set [2] is 74 nM; in [4], 8 nM; in data set [5], 8 nM.
With `O=C(Cc1cccc2ncc(C(F)(F)F)cc12)Nc1scc(Br)c1-c1nc[nH]n1`, the remaining at 0.5 h, 1 µM is 3% in data set [1], 20% in [3] and 37% in data set [6]. The IC50 in data set [2] stood at 164 nM; in [4], 21 nM; in data set [5], 52 nM.
With `O=C(CN1C(=O)CCc2ccccc21)Nc1scc(Br)c1-c1ncn[nH]1`, the remaining at 0.5 h, 1 µM in data set [1] is 0%; in data set [3] it was 0%; in data set [6], 24%.
Consider `O=C(Cc1cccc2ncc(F)cc12)Nc1scc(Br)c1-c1nc[nH]n1`, for which the remaining at 0.5 h, 1 µM was found to be 2% in data set [1], 17% in data set [3] and 39% in data set [6]. In addition, the IC50 amounted to 92 nM in [2], 17 nM in [4] and 30 nM in data set [5].
On to `N#Cc1csc(NC(=O)Cn2c(=O)ccc3cc(C(F)(F)F)ccc32)c1-c1nccs1`, for which the figures for the remaining at 0.5 h, 1 µM in [1], in data set [3] and in [6] were 52%, 76% and 75%, respectively. Further, the IC50 worked out at 53 nM in [2], 7 nM in data set [4] and 9 nM in data set [5].
In the case of `O=C(CN1C(=O)CCc2ncccc21)Nc1scc(Br)c1-c1nccs1`, the remaining at 0.5 h, 1 µM in [1] was 0%; in data set [3], 0%; in [6], 3%. Besides, the figures for the IC50 in [2], in data set [4] and in data set [5] were 145 nM, 13 nM and 15 nM, respectively.
With `O=C(Cc1cc(F)cc2ncccc12)Nc1scc(Br)c1-c1ncn[nH]1`, the results for the remaining at 0.5 h, 1 µM in data set [1], in data set [3] and in [6] were 5%, 18% and 42%, respectively. Moreover, the IC50 in [2] came to 140 nM; in data set [4] it was 14 nM; in data set [5] it was 41 nM.
On to `O=C(Cn1c(=O)ccc2nc(C(F)(F)F)ccc21)Nc1scc(Br)c1-c1ncn[nH]1`, for which the remaining at 0.5 h, 1 µM worked out at 35% in data set [1], 2% in data set [3] and 64% in data set [6]. Further, the IC50 in data set [2] amounted to 38 nM; in data set [4] it was 8 nM; in data set [5], 14 nM.
